Consider 25 molecules from ChEMBL document CHEMBL3797198, “Discovery of pyrazinone based compounds that potently inhibit the drug-resistant enzyme variant R155K of the hepatitis C virus NS3 protease” (Bioorg Med Chem, 2016).

Data set [1] can be described thus: Inhibition of wild-type full-length HCV genotype 1a NS3 protease using Ac-DED(Edans)EEAbu-psi-[COO]ASK(Dabcyl)-NH2 as substrate by FRET assay. More on the design: species or system Hepatitis C virus subtype 1a. The gist of the method: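 Full-length HCV NS3 (protease-helicase/NTPase), genotype 1a wild type, FRET protease assay. 1 nM enzyme preincubated 10 min at 30 °C in 50 mM HEPES pH 7.5 with 10 mM DTT. Inhibition taken from measured initial velocities, corrected for each compound's auto-fluorescence. That correction used the ratio of fluorescence with and without compound, measured at every tested concentration.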

The next data set concerns Hepatitis C virus. Briefly: Antiviral activity against HCV infected in human HuH7 cells by cell based replicon assay. The settings on record: Huh-7. Type of data set: functional, organism-based, Hepacivirus hominis. The gist of the method:
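HCV replicon cell assay; EC50 given as the mean of two experiments.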
On the technique in general: Replicon systems follow genome replication, usually without infectious particles.

The nature of data set [2]: Cytotoxicity against human HuH7 cells. Type of data set: cell-based, Huh-7.

By Ki is commonly meant a measure of affinity in units of concentration, obtained from inhibition or displacement. In data set [1], `CC(C)(C)NC(=O)Nc1nc(Cl)c(CCC2CCCCC2)n(CC(=O)Nc2ccccc2C(=O)NS(=O)(=O)c2ccccc2C(F)(F)F)c1=O` had an inhibitory constant (Ki) of 130 nM.

`CC(C)(C)NC(=O)Nc1nc(Cl)c(Cc2ccccc2)n(CC(=O)O)c1=O`: in data set [1], the Ki is greater than 10000 nM.

As usually defined, the EC50 is the concentration that produces a half-maximal response. The low end stands for greater potency, the high end for weaker potency. One may read the CC50 as the concentration giving 50% cytotoxicity. Low values mean greater toxicity to the cells, high ones lower toxicity to the cells. In the data set with Hepatitis C virus, `CC(C)(C)OC(=O)N[C@H]1CCCCC/C=C\[C@@H]2C[C@@]2(C(=O)NS(=O)(=O)C2CC2)NC(=O)[C@@H]2C[C@@H](OC(=O)N3Cc4cccc(F)c4C3)CN2C1=O` [DANOPREVIR] had a concentration for a half-maximal effect (EC50) of 11 nM. The molecule also registered a 50% cytotoxic concentration (CC50) in data set [2] greater than 1000 nM.

For `CC(C)(C)NC(=O)Nc1nc(Cl)c(CCc2ccccc2)n(CC(=O)Nc2ccccc2S(=O)(=O)NC(=O)c2ccc(C(F)(F)F)cc2)c1=O`, the Ki in data set [1] came out at 170 nM.

In the case of `CC(C)(C)NC(=O)Nc1nc(Cl)c(CCC2CCCCC2)n(CC(=O)Nc2ccccc2C(=O)NS(=O)(=O)c2cccc(C(F)(F)F)c2)c1=O`, affinity in data set [1] was put at a Ki of 230 nM.

In the case of `CC(C)(C)NC(=O)Nc1nc(Cl)c(CCC2CCCCC2)n(CC(=O)Nc2ccc(CC(=O)NS(=O)(=O)c3ccc(C(F)(F)F)cc3)cc2)c1=O`, affinity in data set [1] was put at a Ki of 140 nM.

In turn, `CC(C)(C)NC(=O)Nc1nc(Cl)c(CCC2CCCCC2)n(CC(=O)Nc2cc(Br)ccc2C(=O)NS(=O)(=O)c2ccc(C(F)(F)F)cc2)c1=O` registered a Ki in data set [1] of 150 nM.

Consider `CC(C)(C)NC(=O)Nc1nc(Cl)c(CCC2CCCCC2)n(CC(=O)Nc2cccc(C(=O)NS(=O)(=O)c3ccc(C(F)(F)F)cc3)c2)c1=O`, for which the Ki in data set [1] amounted to 170 nM.

For the molecule `CC(C)(C)NC(=O)Nc1nc(Cl)c(Cc2cccc3ccccc23)n(CC(=O)Nc2ccc(S(=O)(=O)NC(=O)c3ccc(C(F)(F)F)cc3)cc2)c1=O`, affinity in data set [1] was put at a Ki of 170 nM.

In turn, `CC(C)(C)NC(=O)Nc1nc(Cl)c(CCC2CCCCC2)n(CC(=O)Nc2ccc(C(=O)NS(=O)(=O)c3ccc(C(F)(F)F)cc3)cc2)c1=O` registered an inhibition constant (Ki) in data set [1] of 260 nM.

`CC(C)(C)NC(=O)Nc1nc(Cl)c(CCC2CCCCC2)n(CC(=O)Nc2ccccc2C(=O)O)c1=O` registered an inhibition constant (Ki) in data set [1] of 120 nM. This molecule also gave an EC50 with Hepatitis C virus of 49000 nM. In addition, the CC50 in data set [2] is greater than 100000 nM.

Turning to `COC(=O)c1ccccc1NC(=O)Cn1c(CCC2CCCCC2)c(Cl)nc(NC(=O)NC(C)(C)C)c1=O`, the affinity in data set [1], expressed as Ki, was 120 nM. Also, the EC50 in the data set with Hepatitis C virus was 22000 nM. The molecule also came in with a cytotoxic concentration (CC50) in data set [2] greater than 100000 nM.

Take `CC(C)(C)NC(=O)Nc1nc(Cl)c(CCC2CCCCC2)n(CC(=O)Nc2cc(F)ccc2C(=O)NS(=O)(=O)c2ccc(C(F)(F)F)cc2)c1=O`: the Ki in data set [1] stood at 110 nM. Moreover, a half-maximal response in the data set with Hepatitis C virus (EC50) required 7300 nM. The molecule also returned a CC50 in data set [2] of 38000 nM.

`CC(C)(C)NC(=O)Nc1nc(Cl)c(CCC2CCCCC2)n(CC(=O)NC2(C(=O)NS(=O)(=O)c3ccc(C(F)(F)F)cc3)CC(OCc3ccccc3)C2)c1=O` (centres undefined): in data set [1], the Ki stood at 70 nM.

Consider `CC(C)(C)NC(=O)Nc1nc(Cl)c(CCC2CCCCC2)n(CC(=O)Nc2cc(C(=O)NS(=O)(=O)c3ccc(C(F)(F)F)cc3)cc(C(F)(F)F)c2)c1=O`, for which the Ki in data set [1] came out at 100 nM.

As for `CC(C)(C)NC(=O)Nc1nc(Cl)c(Cc2cccc3ccccc23)n(CC(=O)Nc2ccccc2S(=O)(=O)NC(=O)c2ccc(C(F)(F)F)cc2)c1=O`, in data set [1], the inhibition constant Ki is 180 nM.

In data set [1], `CC(C)(C)NC(=O)Nc1nc(Cl)c(CCC2CCCCC2)n(CC(=O)Nc2cc(-c3cncnc3)ccc2C(=O)NS(=O)(=O)c2ccc(C(F)(F)F)cc2)c1=O` yielded a Ki of 120 nM.

In the case of `C=Cc1ccc(C(=O)NS(=O)(=O)c2ccc(C(F)(F)F)cc2)c(NC(=O)Cn2c(CCC3CCCCC3)c(Cl)nc(NC(=O)NC(C)(C)C)c2=O)c1`, the Ki in data set [1] was 120 nM.

The molecule `CC[C@H](C)[C@H](NC(=O)[C@H](CC(C)C)NC(=O)C(CC(C(=O)O)C(=O)O)NC(=O)[C@H](CC(=O)O)NC(C)=O)C(=O)N[C@@H](CC1CCCCC1)C(=O)N[C@@H](CS)C(=O)O` (single isomer, unassigned) registered an inhibitory constant (Ki) in data set [1] of 91 nM.

The molecule `CC(C)(C)NC(=O)Nc1ncc(Cc2ccccc2)n(CC(=O)NC2(C(=O)NS(=O)(=O)c3ccc(C(F)(F)F)cc3)CC(O)C2)c1=O` (centres undefined) displayed an inhibition constant Ki in data set [1] of 450 nM.

For the molecule `CN(C(=O)c1ccccc1NC(=O)Cn1c(CCC2CCCCC2)c(Cl)nc(NC(=O)NC(C)(C)C)c1=O)S(=O)(=O)c1ccc(C(F)(F)F)cc1`, affinity in data set [1] was put at a Ki of 260 nM.

On to `CC(C)(C)NC(=O)Nc1nc(Cl)c(Cc2cccc3ccccc23)n(CC(=O)Nc2cccc(S(=O)(=O)NC(=O)c3ccc(C(F)(F)F)cc3)c2)c1=O`, for which the Ki in data set [1] was 190 nM.

On to `Cc1ccc(S(=O)(=O)NC(=O)c2ccccc2NC(=O)Cn2c(CCC3CCCCC3)c(Cl)nc(NC(=O)NC(C)(C)C)c2=O)cc1`, for which the Ki in data set [1] is 120 nM.

`CCCC(NC(=O)[C@@H]1[C@H]2CCC[C@H]2CN1C(=O)[C@@H](NC(=O)[C@@H](NC(=O)c1cnccn1)C1CCCCC1)C(C)(C)C)C(=O)C(=O)NC1CC1` (some centres undefined) showed an inhibition constant Ki in data set [1] of 15 nM. It took 650 nM to reach a half-maximal effect in the data set with Hepatitis C virus (EC50). Further, the CC50 in data set [2] was greater than 1000 nM.

In turn, `CC(C)(C)NC(=O)Nc1nc(Cl)c(Cc2ccccc2)n(CC(=O)NC2(C(=O)NS(=O)(=O)c3ccc(C(F)(F)F)cc3)CC(OCc3ccccc3)C2)c1=O` (centres undefined) registered a Ki in data set [1] of 150 nM.
